From ChEMBL document CHEMBL1145335, “Nonpeptide inhibitors of measles virus entry” (J Med Chem, 2006)
Active and inactive are the calls of the source. The calls are words filed in the database; no cut-off is given here.

Key:
Measles morbillivirus [1] = assay: Antiviral activity against wild type Measles virus Edmonston in Vero-CD150w cells by cytopathicity assay; format: functional, organism-based
Method in brief: (§1)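 Cells infected with MV Edmonston at MOI 0.2 pfu/cell in the presence of 2-fold compound dilutions, starting at 75–300 µM and ending at 0.3–1.2 µM. Two to four replicates per concentration; DMSO ≤0.1% with matched DMSO controls. Virus-induced cytopathicity was read at 96 h post-infection by nonradioactive proliferation assay. IC50 was taken from dose-response curves of replicate averages.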

Measles morbillivirus [2] = assay: Antiviral activity against Measles virus variant in Vero-CD150w cells by cytopathicity assay; format: functional, organism-based
Method in brief: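 MV variant carrying an F-protein point mutation at position 462. Cells infected at MOI 0.2 pfu/cell with 2-fold compound dilutions starting at 75–300 µM, in 2–4 replicates, with DMSO at most 0.1% and DMSO-matched controls. Cytopathicity quantified at 96 h post-infection by a nonradioactive proliferation assay. IC50 taken from dose-response curves of replicate averages.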

Vero [3] = assay: Cytotoxicity against Vero-CD150w cells; format: functional; settings: Chlorocebus sabaeus
Method in brief: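 Uninfected cells were exposed to 2-fold compound dilutions from 600 µM down to 2.3 µM for 36 to 40 h. Remaining proliferation was then measured over 1 h by nonradioactive proliferation assay. CC50 comes from two independent replicates.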

Vero [4] = assay: Selectivity index, CC50 for Vero-CD150w cells/IC50 for Measles virus Edmonston; format: functional
Method in brief: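 Ratio of CC50 to IC50. CC50: 2-fold dilutions from 600 µM, 36–40 h exposure, proliferation read-out, two independent replicates. IC50: suppression of cytopathicity at MOI 0.2 pfu/cell, 96 h, proliferation read-out, from dose-response curves of replicate averages.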

Measles morbillivirus [5] = assay: Antiviral activity against wild type Measles virus Edmonston in Vero-CD150w cells upto 100 uM by cytopathicity assay; format: functional, organism-based; method in brief: as §1
Measles morbillivirus [6] = assay: Antiviral activity against wild type Measles virus Edmonston in Vero-CD150w cells at >75 uM by cytopathicity assay; format: functional, organism-based; method in brief: as §1
[7] = Measles morbillivirus, Edmonston, Vero-CD150w, read-out: IC50

| SMILES | IC50 (Measles morbillivirus [1]; [7]) [µM] | IC50 (Measles morbillivirus [2]) [µM] | CC50 (Vero [3]) [µM] | Selectivity index (Vero [4]) | Activity (Measles morbillivirus [5]) | IC50 (Measles morbillivirus [1]; vero-cd150w) | Activity (Measles morbillivirus [6]) |
| --- | --- | --- | --- | --- | --- | --- | --- |
| Nc1cc(NC(=O)Cc2ccccc2)cc([N+](=O)[O-])c1 | 11 | > 150 | > 600 | >55 |  |  |  |
| O=C(Cc1ccccc1)Nc1cc([N+](=O)[O-])cc([N+](=O)[O-])c1 | 30 | > 150 | > 600 | >20 |  |  |  |
| O=C(COc1ccccc1)Nc1cc([N+](=O)[O-])ccc1O | > 100 |  | 600 | <6 |  |  |  |
| O=C(Cc1cccnc1)Nc1cccc([N+](=O)[O-])c1 | > 75 |  |  |  |  |  |  |
| O=C(Cc1ccccc1)Nc1cccc([N+](=O)[O-])c1 | 8.5 |  | > 600 | >71 |  |  |  |
| Nc1cc(C(=O)NCc2ccccc2)cc([N+](=O)[O-])c1 | 23 |  |  |  |  |  |  |
| O=C(Cc1ccccc1)Nc1cc([N+](=O)[O-])ccc1OC(=O)Cc1ccccc1 | 68 |  | 75 | 1 |  |  |  |
| Nc1cc(CO)cc(NC(=O)Cc2ccccc2)c1 |  |  |  |  | inactive |  |  |
| O=C(Cc1ccccc1)Nc1ccc(F)cn1 | 109 |  | > 600 | >6 |  |  |  |
| O=C(Cc1ccccn1)Nc1cccc([N+](=O)[O-])c1 | > 75 |  |  |  |  |  |  |
| O=C(Cc1ccccc1)Nc1ccc(O)c([N+](=O)[O-])c1 | 63 |  | > 600 | >10 |  |  |  |
| N#Cc1cccc(NC(=O)Cc2ccccc2)c1 | 6.5 | > 150 | > 600 | >92 |  |  |  |
| O=C(Cc1ccccc1)Nc1ccc([N+](=O)[O-])cc1 | 16 |  | 550 | 34 |  |  |  |
| O=C(Cc1ccccc1)Nc1cc(C(=O)O)cc([N+](=O)[O-])c1 | 5 | > 150 | > 600 | >120 |  |  |  |
| COC(=O)c1cc(NC(=O)Cc2ccccc2)cc([N+](=O)[O-])c1 | 4 | > 150 | 440 | 110 |  |  |  |
| O=C(Cc1ccccc1)Nc1cc(CO)cc([N+](=O)[O-])c1 | 6 | > 150 | > 600 | >100 |  |  |  |
| O=C(Cc1ccccc1)Nc1cc([N+](=O)[O-])ccc1O | 47 |  | 450 | 10 |  |  |  |
| O=C(Cc1ccccc1)Nc1cc(NO)cc([N+](=O)[O-])c1 | 6 | > 75 | 325 | 54 |  |  |  |
| Nc1ccc(NC(=O)Cc2ccccc2)cc1 | 135 |  | > 600 | >4 |  |  |  |
| COc1cccc(CC(=O)Nc2cc([N+](=O)[O-])ccc2O)c1 | > 100 |  | > 600 |  |  |  |  |
| Nc1cccc(NC(=O)Cc2ccccc2)c1 | 19 | > 150 | > 600 | >32 |  |  |  |
| NC(=O)c1ccc(O)c(NC(=O)Cc2ccccc2)c1 | 127 |  | > 600 | >5 |  |  |  |
| O=C(COc1ccccc1)Nc1ccc([N+](=O)[O-])cc1O | > 100 |  | > 600 |  |  |  |  |
| O=C(Cc1ccccc1)Nc1cc(C(F)(F)F)ccc1O | > 100 |  | > 600 |  |  |  |  |

| SMILES | IC50 (Measles morbillivirus [1]; [7]) [µM] | IC50 (Measles morbillivirus [2]) [µM] | CC50 (Vero [3]) [µM] | Selectivity index (Vero [4]) | Activity (Measles morbillivirus [5]) | IC50 (Measles morbillivirus [1]; vero-cd150w) | Activity (Measles morbillivirus [6]) |
| --- | --- | --- | --- | --- | --- | --- | --- |
| COc1ccc(CC(=O)Nc2cc([N+](=O)[O-])ccc2O)cc1 | > 100 |  | 600 | <6 |  |  |  |
| COC(=O)c1ccc(O)c(NC(=O)Cc2ccccc2)c1 | 66 |  | > 600 | >9 |  |  |  |
| Nc1cc(N)cc(NC(=O)Cc2ccccc2)c1 | > 100 |  |  |  |  |  |  |
| O=C(Cc1ccccc1)Nc1cccc(O)c1 | 25 |  | > 600 | >24 |  |  |  |
| O=C(Cc1ccccc1)Nc1ccccc1C(=O)O | 60 |  | > 600 | >10 |  |  |  |
| Nc1ccc(NC(=O)Cc2ccccc2)c(O)c1 | 75 |  | > 600 | >8 |  |  |  |
| O=C(Cc1ccccc1)Nc1ccc(F)c([N+](=O)[O-])c1 | > 100 |  | 450 | <5 |  |  |  |
| O=C(Cc1ccc(I)cc1)Nc1cccc([N+](=O)[O-])c1 | > 75 |  |  |  |  |  |  |
| Nc1ccc(NC(=O)COc2ccccc2)c(O)c1 |  |  |  |  |  | Not Active |  |
| O=C(Cc1cccc(I)c1)Nc1cccc([N+](=O)[O-])c1 | > 300 |  |  |  |  |  |  |
| O=C(Cc1ccccc1I)Nc1cccc([N+](=O)[O-])c1 | > 300 |  |  |  |  |  |  |
| O=C(Cc1cccc(F)c1)Nc1cccc([N+](=O)[O-])c1 | 47 |  |  |  |  |  |  |
| O=C(Cc1ccc(F)cc1)Nc1cccc([N+](=O)[O-])c1 | 9 |  |  |  |  |  |  |
| Nc1ccc2oc(Cc3ccccc3)nc2c1 | 55 | > 150 | > 600 | >10 |  |  |  |
| O=C(Cc1ccccc1)Nc1ccccc1O | 13 | > 150 | 525 | 40 |  |  |  |
| O=C(Cc1ccccc1F)Nc1cccc([N+](=O)[O-])c1 |  |  |  |  |  |  | inactive |
| Nc1ccc(CO)c(NC(=O)Cc2ccccc2)c1 |  |  |  |  | inactive |  |  |
| O=[N+]([O-])c1ccc(O)c(NS(=O)(=O)Cc2ccccc2)c1 | > 300 |  |  |  |  |  |  |
| O=C(Cc1ccncc1)Nc1cccc([N+](=O)[O-])c1 | > 75 |  |  |  |  |  |  |
| O=C(Cc1ccccc1)Nc1ccccc1[N+](=O)[O-] | > 100 |  | > 600 |  |  |  |  |
| NC(=O)c1ccc([N+](=O)[O-])cc1NC(=O)Cc1ccccc1 | 3 | > 150 | 325 | 108 |  |  |  |
| NC(=O)c1cc(N)cc(NC(=O)Cc2ccccc2)c1 | 18 |  | > 600 | >33 |  |  |  |
| Nc1cc(NC(=O)Cc2ccccc2)cc(C(=O)O)c1 | 55 |  | > 600 | >11 |  |  |  |
| NC(=O)c1cc(NC(=O)Cc2ccccc2)cc([N+](=O)[O-])c1 | 3.7 | > 75 | 170 | 46 |  |  |  |
